Shown are actives, neighbours in structure and some others; about 2.3% of the full set was active somewhere.
DSG3 Ab inh: blocks pemphigus antibody binding to human desmoglein-3; P32926; DSG3-coupled beads, scFv-anti-DSG3-GFP binding, flow cytometry; stronger effect = lower value; binding (percent of control), % at 10 µM; actives 0.48% (n = 310,000);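 active = binding more than 3 SD below its plate's average and above zero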;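 note: hits lower antibody fragment binding to DSG3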
CHT PAM: human CHT allosteric activation | actives 0.49% (n = 310,000) | CHT-expressing cells, membrane potential dye, choline EC20; stronger effect = higher value; LV-AA mutant CHT in HEK293 cells | Q9GZV3 | B-score at 10 µM;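 active = initial fluorescence not abnormally high and integrated response B-score, plate-corrected, over 3 SD above library mean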
Target sequence (Q9GZV3 whole entry, looked up): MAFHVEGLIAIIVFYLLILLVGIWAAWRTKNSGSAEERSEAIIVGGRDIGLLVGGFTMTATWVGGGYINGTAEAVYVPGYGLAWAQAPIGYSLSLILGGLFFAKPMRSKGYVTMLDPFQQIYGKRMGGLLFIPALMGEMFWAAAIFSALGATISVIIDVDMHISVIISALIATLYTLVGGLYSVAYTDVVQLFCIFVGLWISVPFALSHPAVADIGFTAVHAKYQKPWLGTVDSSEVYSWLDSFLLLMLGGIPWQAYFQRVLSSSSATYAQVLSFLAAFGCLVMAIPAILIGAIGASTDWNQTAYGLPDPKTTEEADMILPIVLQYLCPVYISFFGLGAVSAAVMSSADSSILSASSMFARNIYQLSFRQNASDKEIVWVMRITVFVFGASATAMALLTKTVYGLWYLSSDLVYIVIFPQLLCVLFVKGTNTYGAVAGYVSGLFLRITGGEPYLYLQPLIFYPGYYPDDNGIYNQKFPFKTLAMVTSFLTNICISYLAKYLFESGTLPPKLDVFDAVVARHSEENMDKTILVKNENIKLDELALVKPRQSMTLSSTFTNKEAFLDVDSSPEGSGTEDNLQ
p-CIP stab down: lowers stability of the mouse p/CIP coactivator protein; actives 0.01% (n = 290,000); F442A p/CIP-EGFP cells, EGFP fluorescence, 16 h; Q05BA5; AID 1984; decrease of EGFP signal, % at 10 µM;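 active = EGFP signal decrease of at least 30% at 10 µM or well 3 SD below plate mean, unless failing retest; inactive = the rest, including hits failing retest or dose response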
CHT inh: inhibitors of human choline transporter CHT. Q9GZV3. CHT-expressing cells, membrane potential dye, choline response; stronger effect = lower value. B-score at 10 µM. actives 0.86% (n = 310,000). AID 488975;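 active = B-score over 3 SD under the library average, and starting fluorescence ratio not unusually high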;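 note: choline stimulus applied at its EC90 after an EC20 pre-addition; B-score computed on integrated fluorescence ratio after choline addition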
T cell HTS: modulates CD8 T cell binding to vesicles | actives 0.068% (n = 330,000) | 2C CD8+ T cell-vesicle binding, flow cytometry; stronger effect = lower value | response (vesicle binding), % at 7 µM;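 active = response, share of CD8 T cells binding vesicles, and their 90th percentile fluorescence all below set limits, cut at about 80% in these data, passing the limit was not always enough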;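 note: values below 100% mean blocked vesicle binding to the CD8+ T cells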
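material = purified 2C TCR transgenic mouse naive CD8+ T cells | controls = Unloaded micro-vesicles (low), QL9 vesicles with 0.7% DMSO (high) | detection = cytometric PE anti-B7-1 and Alexa647 anti-CD8 signals after 1% paraformaldehyde fixation | incubation = binding step 1.5 h, 37 °C, antibody labelling 20 min, ice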
GPR7 antagonist: blocks human GPR7 receptor signaling; actives 1.1% (n = 290,000); inhibition, % at 4.4 µM; GPR7-expressing cells, fluorescence antagonist assay; AID 1861; P48145; in the data active = inhibition above about 16%, passing the limit was not always enough;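 note: cells stimulated with the agonist NPW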
GPR7 antag cf: confirmation of human GPR7 antagonists. shares compounds with GPR7 antagonist. GPR7-expressing cells, calcium fluorescence antagonist mode. actives 52% (n = 2,400). inhibition, % at 4.4 µM; in the data active = inhibition above about 24%;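 note: stimulated with the GPR7 agonist NPW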
MCHR1 antagonist: MCHR1 (human) antagonism in GPR7 counter-screen; shares compounds with GPR7 antagonist; MCHR1-expressing cells, fluorescence antagonist assay; inhibition, % at 4.4 µM; actives 62% (n = 2,400); in the data active = inhibition above about 22%
Each line names hits and unclear results; the compound was inactive in the other large screens (follow-up assays come after a bar, where shown).

O=C(Nc1ccncc1)c1ccc(-c2ccccc2)cc1	none
COc1ccc(OC)c(C(c2nnnn2CCc2ccccc2)N2CCN(c3ccccc3)CC2)c1 (centres undefined)	none (no result: DSG3 Ab inh)
COc1ccc(N2CCN(c3cc(C)c4ccc(O)cc4n3)CC2)cc1	none
O=C(O)CSc1nc2ccccc2[nH]1	GPR7 antagonist 27 | GPR7 antag cf inactive | MCHR1 antagonist inactive
C[C@H](NC(=O)c1ccco1)C(=O)NC1CCCCCC1	none (no result: CHT PAM, p-CIP stab down, CHT inh, GPR7 antagonist)
CCOC(=O)C1CN(C(=O)OCC)CC1=NNC(N)=O (centres undefined)	none (no result: CHT PAM, p-CIP stab down, CHT inh, T cell HTS, GPR7 antagonist)
CSc1cccc(NC(=O)Cc2ccccc2[N+](=O)[O-])c1	GPR7 antagonist 27 | GPR7 antag cf inactive | MCHR1 antagonist inactive
Cc1ccc(NC(=O)COC(=O)c2ccco2)cc1S(=O)(=O)N1CCCCC1	none (no result: CHT PAM, p-CIP stab down, CHT inh, T cell HTS, GPR7 antagonist)
C=CCn1c(SCC(=O)Nc2ccc(OC)cc2)nc2c([nH]c3ccccc32)c1=O	none
COc1ccc(N2CCN(c3cc(C)c4ccc(C)cc4n3)CC2)cc1	none (no result: DSG3 Ab inh)
COc1ccc(C(=O)c2nccc3cc(OC)c(OC)cc23)cc1OC	none (no result: CHT PAM, p-CIP stab down, CHT inh, GPR7 antagonist)
O=C(c1ccccc1)c1ccc(Sc2ccc([N+](=O)[O-])cc2)cc1	GPR7 antagonist 21.7 | GPR7 antag cf inactive | MCHR1 antagonist 52.9
Fc1ccc(Cn2nnnc2C(c2ccc(Cl)cc2)N2CCSCC2)cc1 (centres undefined)	GPR7 antagonist 34.0 (no result: DSG3 Ab inh) | GPR7 antag cf 39.7 | MCHR1 antagonist 26.6
CCC(NC(=O)c1[nH]c(C)c(C(C)=O)c1C)c1ccc(Br)cc1 (centres undefined)	GPR7 antagonist 29.1 | GPR7 antag cf inactive | MCHR1 antagonist inactive
C/C(CC(=O)Nc1ccc2c(c1)OCCO2)=N\NC(=O)c1ccc([N+](=O)[O-])cc1Cl	GPR7 antagonist 34 (no result: DSG3 Ab inh) | GPR7 antag cf inactive | MCHR1 antagonist inactive
Cc1cc(=O)oc2ccc(OCC(=O)N(Cc3ccc(F)cc3)Cc3ccco3)cc12	GPR7 antagonist 34 | GPR7 antag cf 38 | MCHR1 antagonist 68
Cc1ccc2sc(N(CCCN(C)C)C(=O)c3ccc(S(=O)(=O)N(C)Cc4ccccc4)cc3)nc2c1C	none (no result: p-CIP stab down, GPR7 antagonist)
CCCC1=NN2C(=N)/C(=C\c3cc(C)n(Cc4ccccc4)c3C)C(=O)N=C2S1	none
COc1ccccc1-n1c(SCC(=O)NC2CCCCC2)nc2c(c1=O)SCC2	GPR7 antagonist 29 | GPR7 antag cf inactive | MCHR1 antagonist inactive
CC1CCN(CCOCCOc2ccc(Br)cc2Cl)CC1	GPR7 antagonist 29 | GPR7 antag cf 32 | MCHR1 antagonist 37
Cn1cc(C(c2ccccn2)c2cn(C)c3ccccc23)c2ccccc21	GPR7 antagonist 25.8 (no result: DSG3 Ab inh) | GPR7 antag cf 40.8 | MCHR1 antagonist 45.0
COC(=O)c1sc(NC(=O)c2ccc3c(c2)OCO3)c(C#N)c1C	none (no result: CHT PAM, p-CIP stab down, CHT inh, T cell HTS, GPR7 antagonist)
CCOc1ccccc1NC(=O)c1cc(S(=O)(=O)NCc2ccco2)ccc1F	GPR7 antagonist 24.3 | GPR7 antag cf inactive | MCHR1 antagonist inactive
N#Cc1ccc(C(=O)N2CCC3CC2c2cc(-c4ccc(F)cc4)ccc23)cc1 (centres undefined)	none (no result: CHT PAM, p-CIP stab down, CHT inh, T cell HTS, GPR7 antagonist)
COc1ccc(CNCCC(c2ccccc2)C2CCOC(C)(C)C2)cc1 (centres undefined)	none
O=C(OCC(=O)N(Cc1ccccc1)Cc1ccccc1)c1ccccc1O	none (no result: DSG3 Ab inh, CHT PAM, p-CIP stab down, CHT inh, GPR7 antagonist)
CCN1CCc2c(sc(NC(=O)Nc3ccc(Cl)c(Cl)c3)c2C(N)=O)C1	GPR7 antagonist 58 | GPR7 antag cf 60 | MCHR1 antagonist 81
COc1ccccc1N1CCN(C(=O)/C=C/c2cccc([N+](=O)[O-])c2)CC1	GPR7 antagonist 31.5 (no result: DSG3 Ab inh) | GPR7 antag cf inactive | MCHR1 antagonist 33.0
CC(=O)c1cccc(NC(=O)c2ccc(CN3CCc4ccccc4C3)cc2)c1	none
C=CCN(C(C(=O)OC)C(C)C)S(=O)(=O)CCNCc1ccccc1 (centres undefined)	none (no result: CHT PAM, p-CIP stab down, CHT inh, T cell HTS, GPR7 antagonist)
COc1ccc(C(=O)OCc2ccccc2C#N)cc1S(=O)(=O)N1CCOCC1	none (no result: CHT PAM, p-CIP stab down, CHT inh, T cell HTS, GPR7 antagonist)
O=C(NC1CCCC1)C(c1ccncc1)N(Cc1ccccc1)C(=O)c1ccc(-c2ccccc2)[nH]1 (centres undefined)	none

High-throughput results as filed in PubChem BioAssay.
